Measured values published in ChEMBL document CHEMBL2046350, “Bahamaolides A and B, antifungal polyene polyol macrolides from the marine actinomycete Streptomyces sp” (J Nat Prod, 2012).
In brackets after ≈: the same amount, converted by molar mass. Activity calls are given as the source filed them. No cut-off for these calls is given here.

Key:
[1] = system: A549; experiment: Cytotoxicity against human A549 cells at 100 ug/ml; assay type: functional, cell-based
[2] = system: SK-HEP1; experiment: Cytotoxicity against human SKHEP1 cells at 100 ug/ml; assay type: functional, cell-based
[3] = system: Staphylococcus aureus; experiment: Antibacterial activity against Staphylococcus aureus ATCC 6538p; assay type: functional, organism-based
[4] = system: Aspergillus fumigatus; experiment: Antifungal activity against Aspergillus fumigatus HIC 6094 after 48 to 72 hrs; assay type: functional
In short: (§1)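 Candida albicans grown in YPD (1% yeast extract, 2% peptone, 2% dextrose) 48 h at 28 °C, harvested, washed twice with water; moulds grown on potato dextrose agar 2 weeks at 28 °C, spores washed and resuspended in PDB. Broth microdilution in PDB (10⁴ cells/mL) with compound added in 5% DMSO (0.5% DMSO solvent control); 28 °C, 48–72 h; MIC = lowest concentration inhibiting growth.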

[5] = system: Salmonella typhimurium; experiment: Antibacterial activity against Salmonella typhimurium ATCC 14028; assay type: functional, organism-based; conditions: Salmonella enterica subsp. enterica serovar Typhimurium
[6] = system: Escherichia coli; experiment: Antibacterial activity against Escherichia coli ATCC 35270; assay type: functional, organism-based
[7] = system: Proteus vulgaris; experiment: Antibacterial activity against Proteus vulgaris ATCC 3851; assay type: functional, organism-based
[8] = system: MDA-MB-231; experiment: Cytotoxicity against human MDA-MB-231 cells at 100 ug/ml; assay type: functional, cell-based
[9] = system: Trichophyton mentagrophytes; experiment: Antifungal activity against Trichophyton mentagrophytes IFO4 0996 after 48 to 72 hrs; assay type: functional; in short: as §1
[10] = system: Micrococcus luteus; experiment: Antibacterial activity against Micrococcus luteus IFO 12708; assay type: functional, organism-based
[11] = system: Candida albicans; experiment: Antifungal activity against Candida albicans ATCC 10231 after 48 to 72 hrs; assay type: functional; in short: as §1
[12] = Inhibition of candida albicans ICL assessed as formation of glyoxylate phenylhydrazone after 30 mins by Dixon and Kornberg's method
[13] = system: HCT-116; experiment: Cytotoxicity against human HCT116 cells at 100 ug/ml; assay type: functional, cell-based
[14] = system: Bacillus subtilis; experiment: Antibacterial activity against Bacillus subtilis ATCC 6633; assay type: functional, organism-based
[15] = system: Trichophyton rubrum; experiment: Antifungal activity against Trichophyton rubrum IFO 9185 after 48 to 72 hrs; assay type: functional; in short: as §1
[16] = system: Candida albicans; experiment: Inhibition of candida albicans ICL assessed as formation of glyoxylate phenylhydrazone at 100 ug/ml after 30 mins by Dixon and Kornberg's method

Row | Structure (SMILES) | Activity [1] | Activity [2] | Activity [3] | MIC [4] | Activity [5] | Activity [6] | Activity [7] | Activity [8] | MIC [9] | Activity [10] | MIC [11] | IC50 [12] | Activity [13] | Activity [14] | MIC [15] | inhibition [16] | Activity [4] | Activity [9] | Activity [11] | Activity [15]
1 | CC(C)[C@@H]1OC(=O)/C=C/C=C/C=C/C=C/C=C/C=C/C[C@@H](O)C[C@H](O)C[C@H](O)C[C@H](O)C[C@@H](O)C[C@H](O)C[C@@H](O)C[C@@H](O)C[C@@H](O)CC[C@@H]1C [BAHAMAOLIDE A] | inactive | inactive | inactive | 12.5 µg/mL (≈ 17.6 µM) | inactive | inactive | inactive | inactive | 12.5 µg/mL (≈ 17.6 µM) | inactive | 12.5 µg/mL (≈ 17.6 µM) | 10.8 µM | inactive | inactive | 12.5 µg/mL (≈ 17.6 µM) | – | – | – | – | –
2 | C[C@@H]1[C@H](O)[C@@H](C)/C=C/C=C/C=C/C=C/C=C/C=C/C=C/[C@H](O[C@@H]2O[C@H](C)[C@@H](O)[C@H](N)[C@@H]2O)C[C@@H]2O[C@](O)(C[C@@H](O)C[C@@H](O)[C@H](O)CC[C@@H](O)C[C@@H](O)CC(=O)O[C@H]1C)C[C@H](O)[C@H]2C(=O)O | – | – | – | – | – | – | – | – | – | – | – | – | – | – | – | inactive | – | – | – | –
3 | CC(C)[C@@H]1OC(=O)/C=C/C=C/C=C/C=C/C=C/C=C\C[C@@H](O)C[C@H](O)C[C@H](O)C[C@H](O)C[C@@H](O)C[C@H](O)C[C@@H](O)C[C@@H](O)C[C@@H](O)CC[C@@H]1C [BAHAMAOLIDE B] | inactive | inactive | inactive | – | inactive | inactive | inactive | inactive | – | inactive | – | 127 µM | inactive | inactive | – | – | inactive | inactive | inactive | inactive
